# Screening data as filed in PubChem.
# Most compounds without a hit are left out; they make up all but 3.8% or so of the library.
# Hep lipid drop: modulators of hepatic lipid droplet formation | AID 1656 | AML12 mouse hepatocytes, oleate lipid droplets, BODIPY imaging | inhibition, % at 6.5 µM | 240,000 tested, 0.4% active;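 active = lipid droplet intensity inhibited by at least 50%, with more than 500 cells counted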
#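 Material – AML12 mouse liver cells · Also added – oleate loading, 100 µM · Compound dosing – 6.5 µM single-point dosing · Times – overnight treatment with compound plus oleate · Measured by – fluorescence imaging, 20x objective, two fields per well · Read-out – percent inhibition of filter-corrected integrated lipid droplet intensity per well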
# RGS4 block: inhibitors of human RGS4. P49798. HEK293 M3R/RGS4 inducible, Fluo-4 calcium flux; stronger effect = higher value; triggered by carbachol at its EC20. B-score at 10 µM. 310,000 tested, 0.45% active. AID 463165;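 active = B-score, a plate-corrected calcium signal, over three deviations above library mean, with baseline fluorescence within five deviations of library mean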;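 note: RGS4 expression induced by doxycycline in cells with stable M3 receptor; B-score is computed from the integrated fluorescence ratio over baseline after carbachol; higher B-score means a larger calcium signal and so more RGS4 inhibition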
# Target sequence (P49798 whole entry, looked up): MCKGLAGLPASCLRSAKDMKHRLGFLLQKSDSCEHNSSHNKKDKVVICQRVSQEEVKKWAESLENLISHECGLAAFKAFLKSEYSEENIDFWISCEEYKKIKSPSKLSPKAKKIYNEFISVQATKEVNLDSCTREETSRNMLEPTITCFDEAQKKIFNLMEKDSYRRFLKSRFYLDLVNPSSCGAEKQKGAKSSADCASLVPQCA
# RGS4 act: potentiators or activators of RGS4; HEK293 M3R/inducible RGS4, carbachol calcium flux Fluo4; stronger effect = lower value; B-score at 10 µM; 310,000 tested, 0.92% active; AID 463111;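 active = B-score of the integrated calcium signal more than 4 SD below the library mean, with starting fluorescence not abnormally high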;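 note: negative B-score means reduced calcium response which marks RGS4 activation or potentiation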
#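 Test system: HEK293 cells with stable M3R and inducible RGS4; also added: carbachol at ECmax as muscarinic agonist stimulus; schedule: dye loading 30 min 37 °C, buffer rest 30 min RT; technique: kinetic calcium fluorescence imaging with Fluo4-AM dye, 2 µM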
# MrgX1 allo act: allosterically activates human MrgX1 receptor signaling. Q96LB2. MrgX1-HEK293, Fluo-4 calcium flux, FDSS; stronger effect = higher value. B-score at 10 µM. 310,000 tested, 0.63% active;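 active = plate-corrected calcium response at least 3 library SD above typical, normal starting fluorescence, not activating the receptor alone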;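 note: compound read alongside a low EC10 to EC30 dose of BAM8-22 agonist; peak minus trough fluorescence over baseline measured at the second addition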
# Target sequence (Q96LB2 whole entry, looked up): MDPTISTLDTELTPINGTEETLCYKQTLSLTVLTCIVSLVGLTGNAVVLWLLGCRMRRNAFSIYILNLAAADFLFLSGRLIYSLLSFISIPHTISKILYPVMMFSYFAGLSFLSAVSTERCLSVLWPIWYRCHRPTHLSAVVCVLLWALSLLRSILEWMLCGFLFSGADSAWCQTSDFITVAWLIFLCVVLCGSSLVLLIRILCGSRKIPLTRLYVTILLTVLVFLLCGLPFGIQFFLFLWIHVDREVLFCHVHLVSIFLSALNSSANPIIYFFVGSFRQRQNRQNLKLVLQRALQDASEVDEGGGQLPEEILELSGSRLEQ
# MrgX1 antag: antagonists of human MrgX1 receptor; Q96LB2; MRGX1-HEK293 calcium flux, Fluo-4, BAM8-22 antagonism; stronger effect = lower value; B-score at 10 µM; 310,000 tested, 1.3% active; AID 588676;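 active = calcium-response B-score plate-corrected more than 3 library SD below zero, starting fluorescence within 5 deviations, no agonist response on first addition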;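 note: peak minus trough fluorescence over baseline after final BAM8-22 challenge near maximal dose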
# MrgX1 agonist: human MrgX1 receptor agonism, primary screen | Q96LB2 | MrgX1-HEK293 cells, Fluo-4 calcium fluorescence, agonist mode; stronger effect = higher value | B-score at 10 µM | 310,000 tested, 0.44% active | AID 588627;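 active = calcium response B-score plate-corrected fluorescence ratio at least 3 library SD, with starting fluorescence B-score inside 5 SD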
#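 Test system: HEK293 cells stably expressing human MrgX1 receptor; amount: 15,000 cells per well; doses: compound delivered in addition one of three; times: overnight plating before 1 h dye loading; detection: Fluo-4 NW calcium-flux fluorescence, kinetic read; read-out basis: B-scored fluorescence response ratio; controls: positive and negative controls per plate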
# MrgX1 antag conf: reconfirmed antagonist of human MrgX1 receptor signaling | 2,300 tested, 19% active | remaining BAM8-22 calcium response % of control (stronger effect = lower value), % at 10 µM | MrgX1-HEK293, BAM8-22 calcium flux, Fluo-4; stronger effect = lower value | shares compounds with MrgX1 antag;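 active = remaining agonist calcium response no higher than 100% minus 3 SD of agonist-only control wells, with starting fluorescence near control levels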;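 note: agonist BAM8-22 given at a near maximal EC90 to ECmax level; peak minus minimum fluorescence divided by baseline after agonist addition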
# HEK293 Ca flux: counter-screen for MrgX1 antagonists: effect in parental HEK293 cells; shares compounds with MrgX1 antag; Fluo-4 calcium fluorescence, FDSS; fluorescence ratio F(max-min)/F0 at 10 µM; 4,000 tested, 2% active;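 active = duplicate-averaged calcium fluorescence ratio at least three times the standard deviation of buffer wells, a nonspecific response in parental cells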
# HEK293 Ca counter: MrgX1 allosteric activator counter-screen hit in parental HEK293 cells. shares compounds with MrgX1 antag. parental HEK293 calcium flux, Fluo-4 fluorescence ratio; stronger effect = higher value. fluorescence ratio F(max-min)/F0 at 10 µM. 4,000 tested, 0.4% active. AID 624114;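 active = calcium fluorescence ratio, averaged over duplicates, at least 3 SD of the buffer-well ratio, meaning a nonspecific response in receptor-free cells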;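 note: untransfected parental HEK293 lacking MrgX1 used as counterscreen for MrgX1 allosteric activators; fluorescence change taken during the second addition on a kinetic imager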
# HEK293 Ca cntr2: activity in parental HEK293 cells lacking MrgX1 receptor | shares compounds with MrgX1 antag | AID 624115 | Fluo-4 calcium fluorescence (FDSS); stronger effect = higher value | 4,000 tested, 8.7% active | fluorescence ratio F(max-min)/F0 at 10 µM;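 active = calcium fluorescence ratio at least three times the spread of buffer wells, meaning a non-specific response in parental cells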
# * marks the source's active call; other numbers are inactive results; i = inactive; / = no result given.
SMILES,Hep lipid drop,RGS4 block,RGS4 act,MrgX1 allo act,MrgX1 antag,MrgX1 agonist,MrgX1 antag conf,HEK293 Ca flux,HEK293 Ca counter,HEK293 Ca cntr2
COc1ccc(-c2cc(C(=O)N3CCN(C(c4ccccc4)c4ccccc4)CC3)no2)cc1OC,/,i,i,i,-5.3*,i,i,i,i,i
CCOC(=O)c1c(-c2ccccc2Cl)csc1NC(=O)CSc1nc(C)cc(=O)[nH]1,-1,i,i,i,i,i,/,/,/,/
CCN(CC)S(=O)(=O)c1ccc2[nH]c(=O)cc(C(=O)Nc3ccc(C)c(S(=O)(=O)N(CC)CC)c3)c2c1,-12,i,i,i,i,i,/,/,/,/
Cc1ccc(C(CNS(=O)(=O)c2ccc(Cl)cc2)N2CCN(C)CC2)cc1 (stereo not drawn),/,i,i,i,-5*,i,78%*,i,i,i
Cc1ccc(/C=N/NC(=O)CSc2nc3ccccc3c(=O)n2-c2ccccc2C)s1,0,i,i,i,i,i,/,/,/,/
Cc1ccc(C2=NC(C)(C)N=C2SCC(=O)Nc2ccc(Cl)cc2)cc1,-12,i,i,i,-5.7*,i,i,i,i,i
Cc1ccc(C(=O)NC(=S)N(C)C2CCCCC2)cc1,-6,i,i,i,i,i,/,/,/,/
Cc1cccc(NC(=O)CSc2ncnc3sc(C)cc23)c1,5,i,i,i,i,i,/,/,/,/
O=C(Cc1ccc(Cl)cc1)Nc1ccc(N2CCCC2)cc1,15,/,/,i,-5.3*,i,i,i,i,i
O=C(/C=C/c1ccc(OCCCF)cc1)NCc1cccc(Cl)c1,/,i,i,i,i,i,/,/,/,/
O=C(N/N=C1\CCCc2ccccc21)C(O)c1ccccc1 (stereo not drawn),/,i,i,i,i,i,/,/,/,/
COC1CCN(C(=O)CC2C(=O)NCCN2CC2CCCCC2)CC1 (stereo not drawn),-2,i,i,i,-5.3*,i,i,i,i,i
Cc1ccc(C(=O)OCC(=O)Nc2cccc(S(=O)(=O)NC3=NCCCCC3)c2)c(C)c1,-1,i,i,i,i,i,/,/,/,/
CC(=O)NC(CC(=O)NCCc1ccccc1)c1ccccc1 (stereo not drawn),5,i,i,i,-4.9*,i,i,i,i,i
N=c1c(S(=O)(=O)c2ccc(Br)cc2)cc2c(=O)n3ccccc3nc2n1Cc1ccco1,-7,i,i,i,-4.6*,i,82%*,i,i,i
Cc1ccc(S(=O)(=O)N2CCN(C(=O)c3ccc(-n4cncn4)c([N+](=O)[O-])c3)CC2)cc1C,/,i,i,i,i,i,/,/,/,/
CC(C)(C)C(=O)Nc1sc2c(c1C#N)CCN(Cc1ccccc1)C2,-10,i,i,i,-5.1*,i,i,i,i,i
O=C(c1ccc(N2CCN(C(=O)c3cccc(F)c3)CC2)cc1)c1cccc(F)c1,-7,i,i,i,-4.6*,i,i,i,i,i
COc1ccc(-c2nc3ccccc3c(=O)n2CCOc2ccccc2C)cc1,8,i,i,i,-7*,i,i,i,i,i
Cc1ccc(Cl)cc1N1CCN(C(=O)CN(C2CCCCC2)S(C)(=O)=O)CC1,-17,i,i,i,-12*,i,i,i,i,i
Cc1cc(C)cc(-n2ncc3c2CCCC3NC(=O)CN2CCCCC2=O)c1 (stereo not drawn),8,i,i,i,-8.3*,i,i,i,i,i
COc1cccc(CN2CCC(C(=O)N3CCN(c4ccccc4F)CC3)CC2)c1OC,2,i,i,i,-9.2*,i,i,i,i,i
Cc1ccc(Oc2ncccc2C(=O)NCC(=O)O)cc1,9,i,i,i,i,i,/,/,/,/
CCOc1ccc(C(C)=O)cc1CSc1nc2nc(C)cc(C)n2n1,0,i,i,i,-5.7*,i,69%*,i,i,i
Cc1ccc(-c2nc3ncccn3c2Nc2ccc3c(c2)OCO3)o1,10,i,i,i,-5.4*,i,i,i,i,i
SMILES,Hep lipid drop,RGS4 block,RGS4 act,MrgX1 allo act,MrgX1 antag,MrgX1 agonist,MrgX1 antag conf,HEK293 Ca flux,HEK293 Ca counter,HEK293 Ca cntr2
Cc1nc(N2CCCCCC2)c2ccccc2n1,-6,i,i,i,-4.7*,i,i,i,i,i
O=C(Cc1ccc(Br)cc1)NCCc1ccc(F)cc1,-1,i,i,i,i,i,/,/,/,/
CCOc1ccc(-c2cccc(NC(=O)COc3ccc(Cl)cc3)c2)nn1,-1,i,i,i,i,i,/,/,/,/
O=[N+]([O-])c1cc(Cl)ccc1N1CCCC1,6,i,i,i,i,i,/,/,/,/
Cc1c(C=O)c2ccccn2c1C(=O)c1ccccc1,5,i,i,i,i,i,/,/,/,/
CSc1cccc(-c2nnc(NC(=O)c3cccc(N4C(=O)CCC4=O)c3)o2)c1,/,i,i,i,-4.5*,i,i,i,i,i
COc1ccc(Cl)cc1C(=O)NCC(c1ccco1)N1CCCC1 (stereo not drawn),12,i,i,i,-5.2*,i,i,i,i,i
COCCNC(=O)C1CC2Cn3c(nc4cc5ccccc5cc43)C2N1C (stereo not drawn),27,i,i,i,-5.3*,i,i,i,i,i
Cc1ccccc1CN(C)C(=O)c1ccc2ccccc2n1,-24,i,i,i,i,i,/,/,/,/
O=C(Cc1ccc(Cl)cc1)Nc1ccc(S(=O)(=O)Nc2cnc3ccccc3n2)cc1,-3,i,i,i,i,i,/,/,/,/
CCc1ccc(CNC(=O)CCCC(=O)n2nc(C)c3ccccc32)cc1,6,i,i,i,i,i,/,/,/,/
